Measured values pooled from the literature.
Read-out: enzyme activity
Mode: inhibitor
CDK5 with p35: Cyclin-dependent kinase 5, with p35 (CDK5, Homo sapiens, UniProt Q00535)
CDK5 with p25: Cyclin-dependent kinase 5, with p25 (CDK5, Homo sapiens, UniProt Q00535)

`COc1cc(Cl)c(C(=O)N[C@@H](CN[C@H]2CC[C@@H](N)CC2)Cc2ccc(C#N)cc2)cc1-c1ccc(CN[C@H](C)c2ccc(C)cc2)o1` has a remaining activity of 88% (CDK5 with p35; 1 µM).
`Cc1sc(C(=O)NC2COC2)cc1-n1cc(NC(=O)Nc2c(F)cccc2Cl)cn1` gave a remaining activity of 103% (CDK5 with p35; 10 µM).
The remaining activity of `Cc1cnc(NC2CCOCC2)nc1-n1cnc(C(=O)NC(CN)c2cc(F)cc(Cl)c2)c1` (centres unmarked) is reported as 2% (CDK5 with p25; radiometric; 1 µM).
The remaining activity of `O=C(Nc1cnn(-c2csc(C(=O)NC3COC3)c2)c1)Nc1ccccc1Cl` is reported as 95.4% (CDK5 with p35; 5 µM).
The remaining activity of `CCN(CC)c1ccc(C2=NNC(=O)CC2C)cc1[N+](=O)[O-]` (centres unmarked) is reported as 109% (CDK5 with p35; 10 µM).
`CC[C@H](C)[C@H](NC(=O)[C@H](CCC(N)=O)NC(=O)[C@H](CC(C)C)NC(=O)[C@H](CCSC)NC(=O)[C@H](CCCCN)NC(=O)[C@H](CO)NC(=O)[C@H](CO)NC(=O)[C@H](CCSC)NC(=O)[C@H](CC(C)C)NC(=O)[C@H](CC(N)=O)NC(=O)[C@@H](NC(=O)[C@@H](NC(=O)[C@H](CO)NC(=O)[C@H](CC(C)C)NC(=O)[C@H](CS)NC(=O)[C@H](CCCNC(=N)N)NC(=O)[C@H](CC(=O)O)NC(=O)[C@H](Cc1c[nH]c2ccccc12)NC(=O)[C@H](Cc1ccccc1)NC(=O)[C@H](C)NC(=O)[C@H](CCC(=O)O)NC(=O)[C@@H](N)CCCCN)C(C)C)[C@@H](C)CC)C(=O)N[C@@H](CC(N)=O)C(=O)N[C@@H](C)C(=O)O` has a remaining activity of 41% (CDK5 with p25; radiometric; 250 µM, 20 min).
The remaining activity of `CCCOc1ccc(OC)c(F)c1C(=O)c1ccc(C(=O)N[C@@H]2CNC[C@H]2NC(=O)c2ccc3[nH]ncc3c2)cc1` is reported as 112% (CDK5 with p25; 0.1 µM).
`CC(C)(C)c1nc2c(s1)c1nc(N)ncc1c1ccc(NS(=O)(=O)c3c(F)cccc3F)c(F)c12` has a remaining activity of 77% (CDK5 with p35; radiometric; 1 µM).
The remaining activity of `O=C(Nc1cnn(-c2csc(C(=O)NC3COC3)c2)c1)Nc1c(F)cccc1Cl` is reported as 94.3% (CDK5 with p35; 5 µM).
`Cc1ccc(C(=O)Nc2ccc(CN3CCN(C)CC3)c(C(F)(F)F)c2)cc1C#Cc1cnc2cccnn12` has a remaining activity of 98% (Cyclin-dependent kinase 5 (CDK5, Homo sapiens, UniProt Q00535); 23.5 nM).
`CC(C)(O)[C@H]1CC[C@H](Nc2ccc3ncc(-c4cccc(C(F)(F)F)c4)n3n2)CC1` gave a remaining activity of 92.2% (CDK5 with p25; 1 µM).
